# SR-BI DiI-HDL act: SR-BI HDL lipid transfer activation. CHO ldlA[mSR-BI] cells, DiI-HDL uptake fluorescence, 3 h; 100 = double the neutral-control signal. activation, % at 12.5 µM. hit rate 0.096% among 320,000;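 active means mean replicate activation of at least 60% and every replicate at or above 60%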
#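 Material: SR-BI-overexpressing, LDLR-lacking CHO cells | Dosing: Single compound concentration, delivered by pin transfer | Probe or stimulus: Labelled HDL, 10 µg/mL | Signal: Bottom-read cell fluorescence after medium removal, ex 550/em 595 nm | Schedule: 3 h, 37 °C | Evaluation: HDL uptake via cellular fluorescence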
# CDK5 p35 inh: blocks human CDK5/p35 kinase activity; Q00535+Q15078; Recombinant CDK5/p35, ADP-Glo luminescence, 60 min; inhibition, % at 10 µM; hit rate 0.01% among 330,000;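 active means highest replicate inhibition of at least 50% and at least 75% of replicates reaching 50%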
# SR-BI DiI inh: inhibitors of mouse SR-BI mediated HDL lipid uptake | ldlA[mSR-BI] CHO cells, DiI-HDL uptake fluorescence, 3 h | hit rate 0.96% among 320,000 | Q61009 | inhibition, % at 12.5 µM;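 active means mean replicate inhibition of at least 70% and a set share of replicates each scoring 70 or more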
# dFosB act-1: mouse delta FosB homodimer activation | hit rate 0.99% among 340,000 | purified delta FosB, TAMRA-CDK5 oligo fluorescence polarization; percent of positive-control signal above neutral wells | activation, % at 25 µM;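 active means mean activation above about 17%, with every replicate also reaching it, limit read from the data, passing the limit was not always enough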
# Target sequence (P13346 whole entry, looked up): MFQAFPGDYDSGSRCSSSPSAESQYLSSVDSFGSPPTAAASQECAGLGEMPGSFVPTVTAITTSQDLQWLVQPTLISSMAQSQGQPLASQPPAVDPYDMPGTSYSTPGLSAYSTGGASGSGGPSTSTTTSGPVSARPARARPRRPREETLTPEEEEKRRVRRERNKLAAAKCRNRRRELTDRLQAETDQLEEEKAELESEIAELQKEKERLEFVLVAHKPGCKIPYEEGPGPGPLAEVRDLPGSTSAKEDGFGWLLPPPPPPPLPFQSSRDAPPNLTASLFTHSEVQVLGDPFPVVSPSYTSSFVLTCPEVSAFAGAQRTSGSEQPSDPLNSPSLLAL
# Dyrk1A ADPGlo: inhibitors of rat Dyrk1A kinase | Q63470 | ADP-Glo luminescence, NFATc1 peptide | inhibition, % at 12.5 µM | hit rate 0.43% among 310,000 | AID 504441
# NSD2 inh: inhibitors of human histone methyltransferase NSD2. NSD2 peptide methylation, AlphaScreen, 120 min. inhibition, % at 12.5 µM. hit rate 0.54% among 310,000. AID 743445
# dFosB act-2: delta FosB (mouse) homodimer activation; AID 588690; activation, % at 24.9 µM; shares compounds with dFosB act-1; 2,400 tested, under 10 active; purified delta FosB, TAMRA-CDK5 oligo fluorescence polarization; normalised: neutral wells 0, positive control 100;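 active means highest replicate activation at or above 34% and every replicate reaching that threshold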;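 further: higher polarization means more probe DNA bound by delta FosB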
# A number is an active result; – = inactive; · = not tested or not shown. A selection: hits, their analogues and other compounds. The true share with any hit is near 2.5%. Unless noted, no stated cut-off is given here; in the data, active means inhibition above about 50%; inactive means the rest.
SMILES,SR-BI DiI-HDL act,CDK5 p35 inh,SR-BI DiI inh,dFosB act-1,Dyrk1A ADPGlo,NSD2 inh,dFosB act-2
CCCCOc1ccc(-c2nnc(N)s2)cc1,–,–,–,–,–,–,·
CN(C)c1ccc(C(C(=O)NCc2ccccc2)N(Cc2ccco2)C(=O)c2snc(C(N)=O)c2N)cc1 (stereo unspecified),–,–,–,–,–,–,·
O=C(NN=Cc1ccc2c(c1)OCO2)c1ccccc1,–,–,–,–,–,–,·
Cc1cccc(NC(=O)CCCn2c(=S)[nH]c3ccccc3c2=O)c1,–,–,–,25,–,–,–
CC1CCN(S(=O)(=O)c2nnc(NC(=O)COc3ccccc3)s2)CC1,–,–,–,–,–,–,·
COc1ccc(Br)cc1/C=C/C(=O)OCC(=O)NCCc1ccc(S(N)(=O)=O)cc1,–,–,–,21.8,–,–,–
Oc1ccc(C[C@H]2CNC(=S)N2CC2CCCN2C[C@H](Cc2ccccc2)N2C[C@H](Cc3ccc(O)cc3)N(CCc3ccccc3)C2=S)cc1 (stereo partly specified),108,–,–,67,·,·,–
OC1(Cc2cc(-c3ccccc3)no2)CCN(CCCc2ccccc2)CC1,–,–,–,–,–,–,·
Cc1ccc(S(=O)(=O)/N=C2/NC(=O)/C(=C/c3cccnc3)S2)cc1,–,–,–,–,–,–,·
CCC(C)N(C(C)CC)S(=O)(=O)c1ccc2[nH]c(=O)oc2c1 (stereo unspecified),·,·,·,·,·,–,·
CS(=O)(=O)c1cccc(C(=O)OCC(=O)NC(=O)Nc2ccccc2F)c1,–,–,–,22,–,–,–
O=C(CNC(=O)c1ccccc1)NCCc1ccc(O)c(O)c1,–,–,–,–,–,–,·
CN(C)c1ncnc2c1ncn2[C@H]1CN(Cc2cccs2)C[C@@H](CO)O1,·,·,·,·,·,–,·
COc1ccc(NS(=O)(=O)c2ccc(OC)c(NC(=O)CNC(=O)c3ccc(OC)cc3)c2)cc1,–,–,–,39,–,–,–
COc1ccc(Cn2c(=O)[nH]c3cc(C(=O)NCc4ccc5c(c4)OCO5)ccc3c2=O)cc1,–,–,–,–,–,–,·
Cc1ccnc(NS(=O)(=O)c2ccc3ccccc3c2)n1,–,–,–,–,–,–,·
c1ccc(-n2cc(CN3CCCC(CN4CCCC4)C3)c(-c3ccc4c(c3)OCO4)n2)cc1 (stereo unspecified),–,–,–,27,–,–,–
C/C(N)=C(/C#N)C(=O)CSc1nc2ccccc2c(=O)n1Cc1ccc(C)cc1,–,–,–,21.1,–,–,–
S=c1nccc(-c2ccc3c(c2)CCO3)[nH]1,–,–,–,–,–,–,·
C/C(=N\NC(=O)c1nnn(-c2nonc2N)c1-c1ccc2c(c1)OCO2)c1ccc(C)cc1,–,–,–,32,–,–,–
O=C(CCn1c(=S)[nH]c2cc3c(cc2c1=O)OCO3)NCCc1ccccc1Cl,·,·,·,·,·,–,·
N#C/C(=C/c1cn(-c2ccccc2)nc1-c1cccc(OCc2ccc(F)cc2)c1)C(=O)NCCCn1ccnc1,–,–,–,35,–,–,–
COC(=O)c1cc(NC(=O)CN2CCOCC2)cc(C(=O)OC)c1,–,–,–,–,–,–,·
COc1cccc(CNc2nc3cc(-c4cnn(Cc5ccccc5)c4)sc3c(=O)n2C)c1,·,·,·,·,·,–,·
COc1ccc(Cl)cc1NC(=O)c1ccco1,–,–,–,–,–,–,·
SMILES,SR-BI DiI-HDL act,CDK5 p35 inh,SR-BI DiI inh,dFosB act-1,Dyrk1A ADPGlo,NSD2 inh,dFosB act-2
CC[C@]12c3[nH]c4ccccc4c3CCN1C(=O)C(CC(=O)NCc1cccc(C(F)(F)F)c1)C[C@@H]2C(=O)N1CCN(C(=O)c2ccco2)CC1 (stereo partly specified),–,–,–,–,–,·,·
COCCNC(=O)C1CCCN(C(=O)c2cncc(Br)c2)CC1 (stereo unspecified),·,·,·,·,·,–,·
Cc1ccc(NC(=O)COC(=O)c2cccc(N3C(=O)c4ccccc4C3=O)c2)cc1,–,–,–,49.9,–,–,–
O=C(COc1c(Br)cc(Br)cc1Br)N/N=C/c1ccco1,–,–,–,31,·,–,–
Cc1cccc(NC(=O)NNC(=O)COc2ccc(Cl)cc2)c1,–,–,–,34.8,–,–,–
CCc1nc2c(OCCc3cccc(OC)c3)cccn2c1N(C)C(=O)c1ccc(OC)cc1,·,·,·,·,·,–,·
O=S(=O)(Nc1cc(Sc2cccc3cccnc23)c(O)c2ccccc12)c1ccc(F)cc1,·,·,·,·,·,–,·
O=C(CCCn1nnnc1CN1CCOCC1)N1CCC(c2ccccc2Cl)C1 (stereo unspecified),–,–,–,–,–,–,·
O=C(COC(=O)c1ccc2ncsc2c1)NCc1ccccc1Cl,–,–,–,23.5,·,–,–
Cc1nc(SC(C)C(=O)NC2CCCCC2C)c2c(C)c(C)sc2n1 (stereo unspecified),–,–,–,–,–,–,·
O=S(=O)(NNc1ccc(Cl)nn1)c1ccc(F)cc1,–,–,–,–,–,–,·
Cc1[nH][nH]c(=O)c1C(c1ccc(-c2cccc(Cl)c2)o1)c1c(C)[nH][nH]c1=O,–,–,–,–,–,·,·
C[C@]12CC[C@H](O)CC1=C[C@H](O)C1C2CC[C@@]2(C)C1CC[C@@]2(O)C#Cc1ccc(CN)cc1 (stereo partly specified),–,–,–,24,–,–,–
COc1ccc(Sc2cccc(Cl)c2)c(C(=O)O)c1,·,·,·,·,·,–,·
O=C(Nc1cccnc1Cl)c1cc(-c2ccc(O)cc2)on1,–,–,–,29,–,–,–
S=c1[nH]nc(-c2cc(-c3ccccc3)n[nH]2)n1N=Cc1cccc(Oc2ccccc2)c1,·,·,·,·,·,–,·
CCOc1ccc2nc(N(CCN(C)C)C(=O)/C=C/c3cccs3)sc2c1,–,–,–,32,–,–,–
COc1ccc(OC)c(NC(=O)Cn2cc(C#N)c3cc(Br)ccc32)c1,–,–,–,26,–,–,–
CN(c1ccccc1)S(=O)(=O)c1cccc(C(=O)NCC(=O)Nc2ccc(F)c(F)c2F)c1,–,–,–,–,·,·,·
CCOc1ccc(NC(=O)Cn2cc(C(=O)CC)c3ccccc32)cc1,–,–,–,41,–,–,–
CN(CCOc1ccccc1)Cc1ccccc1,·,·,·,·,·,–,·
Cc1ccc(C)n1-c1cc([N+](=O)[O-])ccc1-n1ccnc1,·,·,·,·,·,–,·
O=c1c(-c2c(O)cc(O)c3c2O[C@H](c2ccc(O)cc2)CC3)c(-c2ccc(O)cc2)oc2cc(O)cc(O)c12,–,–,–,31,–,·,–
O=C(N/N=C/C=C\c1ccccc1[N+](=O)[O-])c1cc(-c2ccc3ccccc3c2)n[nH]1,–,–,–,24.7,–,–,–
CCCCNC(=S)N/N=C/c1ccc(OCC(=O)Nc2c(C)cc(C)cc2C)c(OC)c1,–,–,–,22,–,–,–
CCOC(=O)Nc1cccc(OCC(=O)Nc2ccc3c(c2)CCC3)c1,–,–,–,23,·,–,–

# Bioassay records deposited in PubChem by Broad Institute.
